Sampled rows, rich in hits. Any-hit rate of the full collection: about 2.9%.
UBC13 inh: blocks human UBC13 polyubiquitin chain formation; inhibition, % at 20 µM; 330,000 compounds, 0.47% hits; TR-FRET; P61088; in the data active = inhibition above about 45%, passing the limit was not always enough
MEKK2 WT-MEK5: raises or lowers MEK5 binding to wildtype human MEKK2 PB1 domain; 290,000 compounds, 1.1% hits; bead flow cytometry, Alexa488-MEK5 binding to MEKK2 WT; actives lie on both sides; binding response (% of control), % at 10 µM; in the data active = binding response below about 67% or above about 130%
MEKK3 PB1 HTS: raises or lowers MEK5 binding to the human MEKK3 PB1 domain. Q99759. bead-based flow cytometry, Alexa488-MEK5 binding to MEKK3; actives lie on both sides; 0 = blocked by unlabeled MEK5, 100 = vehicle. binding response (% of control), % at 10 µM. 290,000 compounds, 1.4% hits. AID 1529;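 active = binding response more than 3 SD above or below the average of its plate-row segment, actives on both sides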;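 note: Alexa488 bead fluorescence after subtracting the streptavidin-only scavenger bead signal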
MEKK2mut PB1 HTS: signal of MEK5 binding to mutant human MEKK2 PB1 domain. bead flow cytometry, Alexa488-MEK5 binding to MEKK2 mutant. percent response, % at 10 µM. 290,000 compounds, 0.35% hits; in the data active = percent response above about 24%, passing the limit was not always enough
Apaf1 inhib: blocks human Apaf-1 apoptosome activity; 330,000 compounds, 0.71% hits; inhibition, % at 20 µM; reconstituted apoptosome caspase-3 activity, DEVD-Rh110 fluorescence; AID 489030; active = inhibition of at least 40% at 20 µM;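 note: plate controls were DMSO wells for no effect and DEVD-CHO caspase inhibitor wells for full effect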
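System: Apoptosome proteins | Medium: Hepes pH 7.5 with detergent and BSA | Also added: Cytochrome c trigger plus (Z-DEVD)2-Rh110 caspase-3 substrate | Incubation: 30 min compound preincubation, 50 min activation, room temperature | Detection: Rhodamine 110 fluorescence at Ex 480/Em 540 nm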
MEKK2wt confirm: raises or lowers MEK5 binding to wildtype human MEKK2, retest | AID 1892 | binding response (% of control), % at 10 µM | 5,900 compounds, 2.4% hits | bead flow cytometry, Alexa488-MEK5 binding to MEKK2 WT; actives lie on both sides | shares compounds with MEKK3 PB1 HTS; in the data active = binding response below about 16% or above about 210%; inactive = in between
MEKK2mut confirm: signal of MEK5 binding to mutant human MEKK2, retest. AID 1893. 5,900 compounds, 2% hits. bead flow cytometry, Alexa488-MEK5 binding to MEKK2 mutant. percent response, % at 10 µM. shares compounds with MEKK3 PB1 HTS; in the data active = percent response mostly above about 71%, no sharp cut-off; inactive = mostly below about 38%;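 note: higher means compound restores mutant binding toward wildtype level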
MEKK3-MEK5 inh: MEKK3-MEK5 PB1 inhibition, single concentration confirmation. shares compounds with MEKK3 PB1 HTS. bead flow cytometry, Alexa488-MEK5 binding to MEKK3; stronger effect = lower value. binding response (% of control), % at 10 µM. 5,900 compounds, 1.8% hits;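 active = binding response below 72% of control, or above a set upper limit, though filed actives all read lower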;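 note: 100% = DMSO only wells and 0% = binding blocked by excess unlabeled MEK5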
Casp3 UBC13 ctr: inhibits human caspase-3 in UBC13 counter-screen. AID 488856. Recombinant caspase-3, Caspase-Glo 3/7 luminescence, 60 min. 1,400 compounds, 4% hits. inhibition, % at 20 µM. shares compounds with UBC13 inh;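 active = mean inhibition across replicates above about 26%, limit read from the data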;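 note: plate controls were DMSO with caspase-3 for no effect and DMSO wells lacking enzyme for full effect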
UBC13 conf: confirmation of human UBC13 polyubiquitin inhibitors; shares compounds with UBC13 inh; UBC13 polyubiquitination, TR-FRET, biochemical; inhibition, % at 10 µM; 1,400 compounds, 68% hits; in the data active = inhibition above about 45%
The depositor's hits bear a star; . = no result given; [ ] = another dose, or the depositor's remark.

SMILES | UBC13 inh | MEKK2 WT-MEK5 | MEKK3 PB1 HTS | MEKK2mut PB1 HTS | Apaf1 inhib | MEKK2wt confirm | MEKK2mut confirm | MEKK3-MEK5 inh | Casp3 UBC13 ctr | UBC13 conf
O=C1O[C@@H]([C@H](O)CO)C(O)=C1O | -25 | 111 | 110 | 4 | -1 | . | . | . | . | .
COCCn1c(=O)c2c(nc3n2CC(C)CN3Cc2ccccc2)n(C)c1=O (centres undefined) | 10 | 104 | 104 | 3 | -6 | . | . | . | . | .
COc1ccc(C[C@H]2CN3C(=NC[C@@H]3Cc3ccc(O)cc3)N2CCNC(=O)c2ccc(C)c(Br)c2)cc1 | 74* | 247* | 111 | 96* | 33 | 196 | 48 | 109 | 0 | 56*
Cc1ccc(C(=O)N/C(=C\c2ccc(-c3cccc([N+](=O)[O-])c3)o2)C(=O)NCCCN(C)C)cc1 | 48* | 141* | 112 | 22 | 1 | 113 | 6 | 95 | -2 | 63*
CC1(C2CC2)NC(=O)N(CC(=O)N2CCN(c3ccccc3)CC2)C1=O (centres undefined) | -3 | . | . | . | 2 | . | . | . | . | .
CCC(C)[C@H](N)c1cn([C@@H](Cc2cc3ccccc3[nH]2)C(=O)N2CCNCC2)nn1 (some centres undefined) | 94* | 151* | 92 | 34 | -11 | 147 | 45 | 111 | -5 | 81*
CC(C)c1ccc(S(=O)(=O)/N=C2\C=C(NS(=O)(=O)c3ccccc3)C(=O)c3ccccc32)cc1 | . | 105 | 104 | -6 | . | . | . | . | . | .
CCOC(=O)c1ccc(S(=O)(=O)N2CCC(C(=O)OCC)CC2)cc1 | -5 | 97 | 94 | -4 | -13 | . | . | . | . | .
CCCC(=Nc1ccccc1)C1=C(O)C(C(=O)OC)C(C)(C)CC1=O (centres undefined) | -3 | 103 | 100 | 3 | -3 | . | . | . | . | .
Cc1ccc(C(=O)NCCN2C3=NC[C@H](Cc4ccc(O)cc4)N3C[C@H]2Cc2ccc(O)cc2)cc1Br | 55* | 143* | 106 | 13 | 9 | 134 | 15 | 100 | 0 | 27
O=c1c(-c2ccc(Br)cc2)coc2c(CN3CCCCC3)c(O)ccc12 | 15 | 103 | 100 | 2 | 6 | . | . | . | . | .
O=C(Cn1nc(CNc2ccc(Br)cc2)[n+]2c1CCCCC2)c1ccc([N+](=O)[O-])cc1 | 52* | 146* | 103 | 33 | 25 | 132 | 19 | 96 | 0 | 46*
COc1ccc(-c2ccc(/C=C3\C(=O)N(c4ccccc4)N=C3c3ccccc3)o2)c([N+](=O)[O-])c1 | -51 | 87 | 88 | -7 | 1 | . | . | . | . | .
c1cc2c(cc1C1CCCCC1)c1c3n2CCCNC3CCC1 (centres undefined) | 64* | 165* | 93 | 18 | 32 | 157 | 25 | 104 | 2 | 72*
COc1cc(C(CCN2CCCC(C)C2)c2c(OC)cc(OC)c3c2OC(=O)CC3c2ccc(N(C)C)cc2)cc(OC)c1OC (centres undefined) | 45* | 136* | 96 | 14 | 26 | 136 | 16 | 100 | -1 | 24
COc1ccc(Nc2nc(N3CCCC3)c3ccccc3n2)cc1 | 51* | 185* | 107 | 45* | 39 | 159 | 44 | 109 | -2 | 49*
CC(C)(C)c1cc(NCCCn2ccnc2)n2ncc(-c3ccccc3)c2n1 | 61* | 145* | 110 | 34 | 31 | 140 | 23 | 102 | 0 | 55*
COc1ccccc1NC(=O)CN1CCC(n2c(C)nc3cc(F)ccc32)CC1 | 104* | 2.0*[inhibitor] | 2.0*[inhibitor] | -16 | 14 | 106 | 5 | 106 | 2 | 112*
COc1ccc(Cl)cc1NC(=O)CN1CCC(n2nnc3cc(C)ccc32)CC1 | 46* | 99 | 99 | 0 | 24 | . | . | . | -1 | 51*
COc1cc2[nH]c3c(N4CCN(c5ccc(Cl)cc5)CC4)ncnc3c2cc1OC | 51* | 157* | 111 | 24* | 0 | 189 | 49 | 110 | 2 | 33
COc1ccc(-c2noc(CCC(=O)NCC3CCN(Cc4cccc(C)c4)CC3)n2)cc1 | 54* | 143* | 116 | 39* | 6 | 118 | 17 | 101 | 3 | 49*
Cc1ccc2c(c1)c1c(n2CC(O)CNC2CCCCC2)CCCC1 (centres undefined) | 61* | 154* | 108 | 21 | 34 | 133 | 17 | 99 | 2 | 30
C#CCOCCOCCOCCNc1nc(N2CCN(C(=O)[C@H]([C@@H](C)CC)n3cc([C@@H](N)Cc4ccc(O)cc4)nn3)CC2)nc(N2CCN(C(=O)[C@H](CCCCN)n3cc([C@@H](N)C(C)CC)nn3)CC2)n1 (some centres undefined) | 67* | 176* | 117 | 48 | 22 | 137 | 17 | 103 | -4 | 50*
O=C(C[n+]1cc(-c2ccc(Cl)c(Cl)c2)n2c1CCC2)N1c2ccccc2Sc2ccccc21 | 45* | 221* | 97 | 55* | 26 | 146 | 18 | 86 | -4 | 39
COc1ccc(-c2nnc(SCc3csc(N)n3)n2C)cc1 | -6 | 106 | 105 | 7 | -10 | . | . | . | . | .
CC(C)Cc1ccc(C(C)NC(=O)c2ccc(=O)[nH]c2)cc1 (centres undefined) | -17 | 101 | 113 | -1 | 0 | . | . | . | . | .
CN(C)CCNC(=O)c1cc2c(s1)-c1ccc(Cl)cc1SC2 | 62* | 181* | 110 | 40* | 30 | 152 | 27 | 106 | -2 | 73*

Bioassay records from PubChem BioAssay.
